Experimental data published in ChEMBL document CHEMBL5724801, “EUbOPEN Chemogenomics Library - Multiplex” (2024).
Several values for one entry are separate records, joined by “and”; a condition that tells them apart may be missing. Identical values can stand only once.

Tested on: Fibroblast
Assay: Multiplex assay against human fibroblast
Format: toxicity, cell-based
Summary of the method: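 At seeding, live cells were stained with Hoechst33342, BioTracker Green Microtubule Cytoskeleton Dye, MitoTracker Red and Annexin V Alexa Fluor 680. After compound addition they were imaged on a CQ1 microscope at 37°C and 5% CO2, and CellPathfinder machine-learning gating sorted them into Hoechst high-intensity objects or normal cells, with normal cells further split into healthy, pyknosed or fragmented nuclei and pyknosed cells into mitotic or apoptotic. Tubulin, mitochondrial-mass and membrane-permeability phenotypes are given as per cents of cells with healthy nuclei.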

[1] = 12 h, 1 µM, compound concentration 1 uM
[2] = 12 h, 10 µM, compound concentration 10 uM
[3] = 24 h, 1 µM, compound concentration 1 uM
[4] = 24 h, 10 µM, compound concentration 10 uM
[5] = 48 h, 1 µM, compound concentration 1 uM
[6] = 48 h, 10 µM, compound concentration 10 uM

CCCCCN1C(=O)C2(COc3cc4c(cc32)OCO4)c2ccccc21 (stereo not drawn)
Population Apoptotic (%) [1]: 17.31% and 20.59% | Population Fragmented Nuclei (%) [1]: 11.05% and 2.26% | Population Healthy Nuclei (%) [1]: 61.58% and 82.35% | Population Hoechst High Intensity Objects (%) [1]: 0% | Population Membrane Permeable-Phenotype (%) [1]: 2.56% and 3.85% | Population Mitochondria Different-Phenotype (%) [1]: 11.97% and 6.04% | Population Mitotic Cells (%) [1]: 82.69% and 79.41% | Population Normal (%) [1]: 100% | Population Pyknosed Nuclei (%) [1]: 27.37% and 15.38% | Population Tubulin-Different-Phenotype (%) [1]: 20.51% and 12.09% | Total Cell Count [1]: 190 and 221 | Population Fragmented Nuclei (%) [2]: 8.24% and 5.79% | Population Healthy Nuclei (%) [2]: 54.95% and 72.97% | Population Hoechst High Intensity Objects (%) [2]: 0% | Population Membrane Permeable-Phenotype (%) [2]: 4% and 3.7% | Population Mitochondria Different-Phenotype (%) [2]: 14% and 13.76% | Population Mitotic Cells (%) [2]: 97.01% and 85.45% | Population Normal (%) [2]: 100% | Population Pyknosed Nuclei (%) [2]: 36.81% and 21.24% | Population Tubulin-Different-Phenotype (%) [2]: 36% and 35.45% | Total Cell Count [2]: 182 and 259 | Population Apoptotic (%) [3]: 18.18% and 13.04% | Population Fragmented Nuclei (%) [3]: 9.76% and 2.67% | Population Healthy Nuclei (%) [3]: 74.15% and 87.11% | Population Hoechst High Intensity Objects (%) [3]: 0% | Population Membrane Permeable-Phenotype (%) [3]: 4.61% and 1.53% | Population Mitochondria Different-Phenotype (%) [3]: 7.89% and 4.59% | Population Mitotic Cells (%) [3]: 81.82% and 86.96% | Population Normal (%) [3]: 100% | Population Pyknosed Nuclei (%) [3]: 16.1% and 10.22% | Population Tubulin-Different-Phenotype (%) [3]: 16.45% and 15.82% | Total Cell Count [3]: 205 and 225 | Population Apoptotic (%) [4]: 4.65% and 8.82% | Population Fragmented Nuclei (%) [4]: 8.78% and 2.37% | Population Healthy Nuclei (%) [4]: 70.24% and 84.19% | Population Hoechst High Intensity Objects (%) [4]: 0% | Population Membrane Permeable-Phenotype (%) [4]: 1.39% and 0.94% | Population Mitochondria Different-Phenotype (%) [4]: 13.19% and 12.21% | Population Mitotic Cells (%) [4]: 95.35% and 91.18% | Population Normal (%) [4]: 100% | Population Pyknosed Nuclei (%) [4]: 20.98% and 13.44% | Population Tubulin-Different-Phenotype (%) [4]: 42.36% and 37.09% | Total Cell Count [4]: 205 and 253 | Population Fragmented Nuclei (%) [5]: 11.57% and 4.05% | Population Healthy Nuclei (%) [5]: 82.41% and 89.64% | Population Hoechst High Intensity Objects (%) [5]: 0% | Population Membrane Permeable-Phenotype (%) [5]: 1.12% and 3.02% | Population Mitotic Cells (%) [5]: 92.31% and 64.29% | Population Normal (%) [5]: 100% | Population Pyknosed Nuclei (%) [5]: 6.02% and 6.31% | Population Tubulin-Different-Phenotype (%) [5]: 5.62% and 14.07% | Total Cell Count [5]: 216 and 222 | Population Apoptotic (%) [6]: 37.5% and 23.53% | Population Fragmented Nuclei (%) [6]: 7.32% and 3.05% | Population Healthy Nuclei (%) [6]: 84.88% and 90.46% | Population Hoechst High Intensity Objects (%) [6]: 0% | Population Membrane Permeable-Phenotype (%) [6]: 1.15% and 2.95% | Population Mitochondria Different-Phenotype (%) [6]: 15.52% and 5.91% | Population Mitotic Cells (%) [6]: 62.5% and 76.47% | Population Normal (%) [6]: 100% | Population Pyknosed Nuclei (%) [6]: 7.8% and 6.49% | Population Tubulin-Different-Phenotype (%) [6]: 16.09% and 33.76% | Total Cell Count [6]: 205 and 262

O=c1nc2[nH]c3ccccc3nc-2c(=O)[nH]1 [ALLOXAZINE]
Population Apoptotic (%) [1]: 56% and 37% | Population Fragmented Nuclei (%) [1]: 16% and 26% | Population Healthy Nuclei (%) [1]: 67% and 50% | Population Hoechst High Intensity Objects (%) [1]: 5% and 3% | Population Membrane Permeable-Phenotype (%) [1]: 0% and 6% | Population Mitochondria Different-Phenotype (%) [1]: 2% and 3% | Population Mitotic Cells (%) [1]: 43% and 62% | Population Normal (%) [1]: 94% and 96% | Population Pyknosed Nuclei (%) [1]: 16% and 23% | Population Tubulin-Different-Phenotype (%) [1]: 23% and 33% | Total Cell Count [1]: 193 and 131 | Population Apoptotic (%) [2]: 33% and 41% | Population Fragmented Nuclei (%) [2]: 23% and 41% | Population Healthy Nuclei (%) [2]: 60% and 38% | Population Hoechst High Intensity Objects (%) [2]: 4% and 1% | Population Membrane Permeable-Phenotype (%) [2]: 3% | Population Mitochondria Different-Phenotype (%) [2]: 5% and 15% | Population Mitotic Cells (%) [2]: 66% and 58% | Population Normal (%) [2]: 95% and 98% | Population Pyknosed Nuclei (%) [2]: 15% and 20% | Population Tubulin-Different-Phenotype (%) [2]: 23% and 57% | Total Cell Count [2]: 158 and 86 | Population Apoptotic (%) [3]: 52% and 36% | Population Fragmented Nuclei (%) [3]: 17% and 31% | Population Healthy Nuclei (%) [3]: 69% and 41% | Population Hoechst High Intensity Objects (%) [3]: 3% and 4% | Population Membrane Permeable-Phenotype (%) [3]: 0% and 2% | Population Mitochondria Different-Phenotype (%) [3]: 2% and 0% | Population Mitotic Cells (%) [3]: 47% and 63% | Population Normal (%) [3]: 96% and 95% | Population Pyknosed Nuclei (%) [3]: 12% and 27% | Population Tubulin-Different-Phenotype (%) [3]: 21% and 31% | Total Cell Count [3]: 190 and 114 | Population Apoptotic (%) [4]: 47% and 64% | Population Fragmented Nuclei (%) [4]: 19% and 45% | Population Healthy Nuclei (%) [4]: 64% and 32% | Population Hoechst High Intensity Objects (%) [4]: 3% | Population Membrane Permeable-Phenotype (%) [4]: 0% | Population Mitochondria Different-Phenotype (%) [4]: 2% and 7% | Population Mitotic Cells (%) [4]: 52% and 35% | Population Normal (%) [4]: 96% | Population Pyknosed Nuclei (%) [4]: 15% and 21% | Population Tubulin-Different-Phenotype (%) [4]: 22% and 50% | Total Cell Count [4]: 153 and 82 | Population Apoptotic (%) [5]: 71% and 39% | Population Fragmented Nuclei (%) [5]: 14% and 30% | Population Healthy Nuclei (%) [5]: 72% and 48% | Population Hoechst High Intensity Objects (%) [5]: 9% and 3% | Population Membrane Permeable-Phenotype (%) [5]: 0% and 9% | Population Mitochondria Different-Phenotype (%) [5]: 1% | Population Mitotic Cells (%) [5]: 28% and 60% | Population Normal (%) [5]: 90% and 96% | Population Pyknosed Nuclei (%) [5]: 13% and 20% | Population Tubulin-Different-Phenotype (%) [5]: 23% and 56% | Total Cell Count [5]: 178 and 114 | Population Apoptotic (%) [6]: 55% and 45% | Population Fragmented Nuclei (%) [6]: 26% and 49% | Population Healthy Nuclei (%) [6]: 61% and 36% | Population Hoechst High Intensity Objects (%) [6]: 6% and 2% | Population Membrane Permeable-Phenotype (%) [6]: 2% and 3% | Population Mitotic Cells (%) [6]: 44% and 54% | Population Normal (%) [6]: 93% and 97% | Population Pyknosed Nuclei (%) [6]: 11% and 13% | Population Tubulin-Different-Phenotype (%) [6]: 29% and 51% | Total Cell Count [6]: 164 and 81

Cc1cccc(NC(=O)CN2CCC(c3ccccn3)CC2)c1.Cl.Cl
Population Apoptotic (%) [1]: 47% and 33% | Population Fragmented Nuclei (%) [1]: 16% and 25% | Population Healthy Nuclei (%) [1]: 70% and 55% | Population Hoechst High Intensity Objects (%) [1]: 4% and 6% | Population Membrane Permeable-Phenotype (%) [1]: 0% and 2% | Population Mitochondria Different-Phenotype (%) [1]: 6% and 5% | Population Mitotic Cells (%) [1]: 52% and 66% | Population Normal (%) [1]: 95% and 93% | Population Pyknosed Nuclei (%) [1]: 12% and 19% | Population Tubulin-Different-Phenotype (%) [1]: 34% and 35% | Total Cell Count [1]: 140 and 232 | Population Apoptotic (%) [2]: 59% and 34% | Population Healthy Nuclei (%) [2]: 78% and 30% | Population Hoechst High Intensity Objects (%) [2]: 10% and 2% | Population Membrane Permeable-Phenotype (%) [2]: 1% and 6% | Population Mitochondria Different-Phenotype (%) [2]: 7% and 10% | Population Mitotic Cells (%) [2]: 40% and 65% | Population Normal (%) [2]: 89% and 98% | Population Pyknosed Nuclei (%) [2]: 13% and 23% | Population Tubulin-Different-Phenotype (%) [2]: 36% and 56% | Total Cell Count [2]: 229 and 100 | Population Apoptotic (%) [3]: 50% and 40% | Population Fragmented Nuclei (%) [3]: 18% and 26% | Population Healthy Nuclei (%) [3]: 70% and 53% | Population Hoechst High Intensity Objects (%) [3]: 2% and 4% | Population Membrane Permeable-Phenotype (%) [3]: 0% and 4% | Population Mitochondria Different-Phenotype (%) [3]: 8% and 6% | Population Mitotic Cells (%) [3]: 50% and 59% | Population Normal (%) [3]: 97% and 95% | Population Pyknosed Nuclei (%) [3]: 10% and 19% | Population Tubulin-Different-Phenotype (%) [3]: 25% and 30% | Total Cell Count [3]: 134 and 239 | Population Apoptotic (%) [4]: 64% and 42% | Population Healthy Nuclei (%) [4]: 81% and 34% | Population Hoechst High Intensity Objects (%) [4]: 7% and 0% | Population Membrane Permeable-Phenotype (%) [4]: 0% and 11% | Population Mitochondria Different-Phenotype (%) [4]: 11% | Population Mitotic Cells (%) [4]: 35% and 57% | Population Normal (%) [4]: 92% and 100% | Population Tubulin-Different-Phenotype (%) [4]: 38% and 50% | Total Cell Count [4]: 217 and 105 | Population Apoptotic (%) [5]: 80% and 60% | Population Fragmented Nuclei (%) [5]: 25% and 31% | Population Healthy Nuclei (%) [5]: 63% and 55% | Population Hoechst High Intensity Objects (%) [5]: 3% | Population Membrane Permeable-Phenotype (%) [5]: 1% and 4% | Population Mitochondria Different-Phenotype (%) [5]: 3% | Population Mitotic Cells (%) [5]: 20% and 39% | Population Normal (%) [5]: 96% | Population Pyknosed Nuclei (%) [5]: 11% and 12% | Population Tubulin-Different-Phenotype (%) [5]: 28% and 35% | Total Cell Count [5]: 138 and 229 | Population Apoptotic (%) [6]: 76% and 28% | Population Healthy Nuclei (%) [6]: 75% and 39% | Population Hoechst High Intensity Objects (%) [6]: 7% and 1% | Population Membrane Permeable-Phenotype (%) [6]: 2% | Population Normal (%) [6]: 92% and 98% | Population Pyknosed Nuclei (%) [6]: 7% and 6% | Population Tubulin-Different-Phenotype (%) [6]: 44% and 61% | Total Cell Count [6]: 238 and 109
